The source made the active and inactive calls. The rule behind the calls is not given here.

In one test the target is T1, Protein lin-28 homolog A (Mus musculus, UniProt Q8K3Y3).
T1 sequence (Q8K3Y3 whole entry): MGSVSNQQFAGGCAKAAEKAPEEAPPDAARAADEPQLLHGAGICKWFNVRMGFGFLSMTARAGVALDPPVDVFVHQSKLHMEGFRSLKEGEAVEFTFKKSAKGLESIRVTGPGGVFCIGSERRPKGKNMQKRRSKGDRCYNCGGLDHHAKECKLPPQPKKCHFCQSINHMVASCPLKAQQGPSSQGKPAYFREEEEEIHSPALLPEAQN
Put plainly: (§1) Binding affinity to mouse N-terminal Halo-fused/biotin-labelled Lin28A expressed in Escherichia coli BL21(DE3) assessed as inhibition of protein interaction with pre-Let-7d microRNA measured after 1 hr by cat-ELCCA. The gist of the method: (§2)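 Biotinylated HaloTag-mLin28A (10 μL of 200 nM in storage buffer) immobilized on streptavidin plates overnight at 4 °C. TCO-pre-let-7d (200 nM in binding buffer) added with compound, 5% DMSO final, 1 h at 25 °C. Then mTet-HRP (750 nM) click for 1 h at 25 °C, washes, chemiluminescent read. CRCs were eight points, 3.3–120 μM.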

Test [1] addresses T2, Protein lin-28 homolog A (Mus musculus) (UniProt Q8K3Y3).
T2 sequence (whole entry): T1 sequence (Q8K3Y3 whole entry)
Put plainly: Binding affinity to mouse N-terminal Halo-fused/biotin-labelled Lin28A expressed in Escherichia coli BL21(DE3) assessed as inhibition of protein interaction with microRNA at 20 to 50 uM by electrophoretic mobility shift assay. A general note: A gel shift assay detects complexes by their altered migration in electrophoresis.

Test [2] concerns the target T2, Protein lin-28 homolog A (Mus musculus). As to the kind of experiment: Binding affinity to mouse N-terminal Halo-fused/biotin-labelled Lin28A expressed in Escherichia coli BL21(DE3) at 18.7 to 75 uM by surface plasmon resonance analysis. Put shortly: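 SPR on BioCap chip with biotinylated HaloTag-Lin28A immobilized at 2,300 RU. Running buffer: 50 mM Tris pH 7.6, 150 mM NaCl, 1 mM β-ME, 5% glycerol, 0.05% Tween-20, 1 mM ZnCl₂, 5% DMSO. Analytes at 75, 37.5, 18.7 μM, injected 50 μL at 50 μL/min; regeneration between cycles.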

For test [3] the target is unchanged. As to the kind of experiment: Binding affinity to mouse N-terminal Halo-fused/biotin-labelled Lin28A expressed in Escherichia coli BL21(DE3) assessed as inhibition of protein interaction with pre-Let-7d microRNA by electrophoretic mobility shift assay.
The target of test [4] is Eukaryotic translation initiation factor 4E/Eukaryotic translation initiation factor 4E-binding protein 1 (Homo sapiens) (UniProt P06730+Q13541). As to the kind of experiment: Inhibition of eIF4E-4E-BP1 (unknown origin) interaction at 100 uM by cat-ELCCA. Format: protein assay. Put shortly:
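Counter-screen: eIF4E–4E-BP1 interaction read by cat-ELCCA with compound at 100 μM; assay setup cited to earlier work.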

In test [5] the target is T2, Protein lin-28 homolog A (Mus musculus). Put plainly: Binding affinity to mouse N-terminal Halo-fused/biotin-labelled Lin28A expressed in Escherichia coli BL21(DE3) assessed as inhibition of protein interaction with pre-Let-7a microRNA at 20 to 50 uM by electrophoretic mobility shift assay.
The target of test [6] is T3, Protein lin-28 homolog B (Homo sapiens) (UniProt Q6ZN17).
T3 sequence (whole entry): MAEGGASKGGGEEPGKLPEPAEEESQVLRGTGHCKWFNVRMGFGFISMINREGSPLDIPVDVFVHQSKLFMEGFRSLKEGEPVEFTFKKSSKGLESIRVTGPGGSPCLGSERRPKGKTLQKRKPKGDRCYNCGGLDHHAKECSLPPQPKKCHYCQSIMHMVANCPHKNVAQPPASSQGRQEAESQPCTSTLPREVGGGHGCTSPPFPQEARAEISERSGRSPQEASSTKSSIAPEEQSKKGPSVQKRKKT
As to the kind of experiment: Binding affinity to human N-terminal Halo-fused/biotin-labelled Lin28B expressed in Escherichia coli BL21(DE3) assessed as inhibition of protein interaction with pre-Let-7d microRNA measured after 1 hr by cat-ELCCA. Put shortly: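 Human Lin28B, cloned from A549 cDNA as a HaloTag fusion, expressed in E. coli (IPTG 500 μM, overnight 37 °C), Ni-NTA purified, biotinylated with Biotin-PEG7-HaloTag ligand (10 equiv, overnight 4 °C), immobilized on streptavidin plates. TCO-labelled pre-let-7d plus compound in Tris binding buffer with ZnCl₂ and β-mercaptoethanol, 5% DMSO final, 25 °C 1 h. Bound RNA detected by mTet-HRP click chemistry and chemiluminescence. IC50 from curves.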

Test [7] has as its target Endoribonuclease Dicer (Homo sapiens) (UniProt Q9UPY3). Put plainly: Binding affinity to dicer (unknown origin) assessed as inhibition of dicer-meditated pre-let-7d microRNA maturation at 100 uM by electrophoretic mobility shift assay. The gist of the method:
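Dicer-mediated pre-let-7d maturation tested with compound at 100 μM; samples run with and without Dicer; procedure cited to earlier work.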

The nature of test [8]: Binding affinity to synthetic biotinylated pre-let-7d microRNA at 6.25 to 100 uM by surface plasmon resonance analysis. Put shortly: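 SPR with biotinylated pre-let-7d immobilized at 2,300 RU on BioCap chip. Analytes at 100, 50, 25, 12.5, 6.25 μM, injected 30 μL at 30 μL/min; regeneration between cycles.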
(In general: In SPR one partner is held on a chip, and binding of the other changes the refractive index at the surface.)

Test [9] has as its target T2, Protein lin-28 homolog A (Mus musculus). The description is as §1. The gist of the method: as §2

Endoribonuclease Dicer (Homo sapiens), sequence (Q9UPY3 whole entry): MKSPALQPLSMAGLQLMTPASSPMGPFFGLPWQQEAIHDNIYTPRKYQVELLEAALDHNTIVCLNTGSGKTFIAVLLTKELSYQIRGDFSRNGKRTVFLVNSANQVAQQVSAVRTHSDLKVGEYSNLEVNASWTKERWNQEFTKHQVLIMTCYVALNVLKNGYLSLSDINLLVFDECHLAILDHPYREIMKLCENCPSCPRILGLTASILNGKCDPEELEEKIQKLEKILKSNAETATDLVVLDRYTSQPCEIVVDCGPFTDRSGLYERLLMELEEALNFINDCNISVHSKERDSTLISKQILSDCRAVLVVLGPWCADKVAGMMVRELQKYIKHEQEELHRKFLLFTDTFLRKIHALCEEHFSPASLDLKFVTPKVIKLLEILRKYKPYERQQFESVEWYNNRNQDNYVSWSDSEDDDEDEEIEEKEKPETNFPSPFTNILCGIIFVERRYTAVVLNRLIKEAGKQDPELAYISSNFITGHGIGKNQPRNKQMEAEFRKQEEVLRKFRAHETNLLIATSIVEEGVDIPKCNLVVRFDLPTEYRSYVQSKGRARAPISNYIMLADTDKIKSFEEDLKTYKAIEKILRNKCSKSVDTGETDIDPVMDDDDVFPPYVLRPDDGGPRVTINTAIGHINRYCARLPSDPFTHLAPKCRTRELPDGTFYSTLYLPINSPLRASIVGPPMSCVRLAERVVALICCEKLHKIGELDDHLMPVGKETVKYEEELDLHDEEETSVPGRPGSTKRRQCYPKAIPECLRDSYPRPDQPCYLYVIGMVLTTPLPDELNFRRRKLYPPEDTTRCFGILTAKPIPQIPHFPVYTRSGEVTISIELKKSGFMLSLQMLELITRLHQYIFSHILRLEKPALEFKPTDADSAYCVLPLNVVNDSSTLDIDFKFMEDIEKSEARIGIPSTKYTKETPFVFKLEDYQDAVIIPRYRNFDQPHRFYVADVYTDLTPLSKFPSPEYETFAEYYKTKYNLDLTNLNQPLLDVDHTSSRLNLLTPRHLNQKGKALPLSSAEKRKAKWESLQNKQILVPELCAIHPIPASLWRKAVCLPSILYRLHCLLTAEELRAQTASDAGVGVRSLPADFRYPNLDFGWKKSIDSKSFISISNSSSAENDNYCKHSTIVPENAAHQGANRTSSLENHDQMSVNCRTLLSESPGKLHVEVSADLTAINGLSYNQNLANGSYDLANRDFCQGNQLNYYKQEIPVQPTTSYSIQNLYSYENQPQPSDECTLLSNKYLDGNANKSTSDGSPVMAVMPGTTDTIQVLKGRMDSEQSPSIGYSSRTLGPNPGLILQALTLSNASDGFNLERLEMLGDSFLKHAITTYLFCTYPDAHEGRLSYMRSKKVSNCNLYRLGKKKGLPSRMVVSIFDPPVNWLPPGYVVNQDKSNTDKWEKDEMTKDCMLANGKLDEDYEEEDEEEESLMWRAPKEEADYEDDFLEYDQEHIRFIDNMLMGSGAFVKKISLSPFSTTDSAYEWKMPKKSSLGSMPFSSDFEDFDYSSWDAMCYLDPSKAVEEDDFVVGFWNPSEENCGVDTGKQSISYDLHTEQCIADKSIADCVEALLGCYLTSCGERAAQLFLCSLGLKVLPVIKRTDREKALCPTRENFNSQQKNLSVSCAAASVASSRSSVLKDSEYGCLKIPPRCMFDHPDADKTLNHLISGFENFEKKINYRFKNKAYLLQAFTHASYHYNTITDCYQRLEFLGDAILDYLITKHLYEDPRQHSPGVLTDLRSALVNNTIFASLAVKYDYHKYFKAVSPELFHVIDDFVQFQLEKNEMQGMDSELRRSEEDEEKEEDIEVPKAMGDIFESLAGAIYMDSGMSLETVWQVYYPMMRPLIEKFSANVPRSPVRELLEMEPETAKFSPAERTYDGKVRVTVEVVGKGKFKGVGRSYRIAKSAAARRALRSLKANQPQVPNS
Eukaryotic translation initiation factor 4E/Eukaryotic translation initiation factor 4E-binding protein 1 (Homo sapiens), sequence (P06730 2-217 limits assumed): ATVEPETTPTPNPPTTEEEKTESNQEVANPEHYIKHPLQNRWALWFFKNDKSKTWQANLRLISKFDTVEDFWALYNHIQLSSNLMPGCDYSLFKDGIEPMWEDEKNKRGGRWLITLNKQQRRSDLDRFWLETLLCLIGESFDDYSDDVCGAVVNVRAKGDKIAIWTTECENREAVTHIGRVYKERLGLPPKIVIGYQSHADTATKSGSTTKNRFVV
Eukaryotic translation initiation factor 4E/Eukaryotic translation initiation factor 4E-binding protein 1 (Homo sapiens), sequence (Q13541 2-118 partner limits assumed): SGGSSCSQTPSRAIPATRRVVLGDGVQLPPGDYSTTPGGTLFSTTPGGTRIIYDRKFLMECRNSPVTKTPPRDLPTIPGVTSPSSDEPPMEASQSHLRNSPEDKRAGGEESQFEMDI

For orientation: IC50 means the point on the concentration scale where inhibition reaches its midpoint. In the case of `O=S(=O)(Nc1ccccc1NS(=O)(=O)c1ccc(Br)cc1)c1ccc(Br)cc1`, the IC50 on Protein lin-28 homolog A amounted to 17.5 µM.
For `Cc1ccc(NS(=O)(=O)c2ccccc2)c(NS(=O)(=O)c2ccccc2)c1`, the IC50 on Protein lin-28 homolog A stood at 28.8 µM.
Consider `Cc1ccc(S(=O)(=O)Nc2ccc(F)cc2NS(=O)(=O)c2ccc(C)cc2)cc1`, for which the inhibition result in test [1], in [3], in test [5] and in [6] was “Active” each time. In [2], the outcome was Active. For the same molecule, the inhibition entry in test [4] and in test [7] was “inactive” throughout. Moreover, the IC50 at Protein lin-28 homolog A worked out at 8.3 µM. Further, the result in [8] was inactive.
For the molecule `Cc1ccc(S(=O)(=O)Nc2ccc(C)cc2NS(=O)(=O)c2ccc(F)cc2)cc1`, the IC50 at Protein lin-28 homolog A was 11.7 µM.
`O=S(=O)(Nc1ccccc1NS(=O)(=O)c1ccccc1)c1ccccc1`: the IC50 on Protein lin-28 homolog A came to 32.2 µM.
As to `Cc1ccc(S(=O)(=O)Nc2ccc(C)cc2NS(=O)(=O)c2cccc(C(F)(F)F)c2)cc1`, the inhibition result in [1], in test [3], in test [5] and in test [6] was “Active” throughout. Further, the IC50 on Protein lin-28 homolog A was 10.4 µM. Besides, the inhibition entry in test [7] is “inactive”.
On to `Cc1ccc(NS(=O)(=O)c2ccc(F)cc2)c(NS(=O)(=O)c2ccc(F)cc2)c1`, for which the IC50 at Protein lin-28 homolog A amounted to 16.2 µM.
Regarding `O=S(=O)(c1ccccc1)N1CCN(S(=O)(=O)c2ccccc2)c2ccccc21`, the inhibition entry in [9] is “inactive”.
For the molecule `O=S(=O)(Nc1ccccc1NS(=O)(=O)c1ccc(F)cc1)c1ccccc1`, the IC50 on Protein lin-28 homolog A stood at 13.9 µM.
The same measure, in the same setting: the value for `O=S(=O)(Nc1ccccc1NS(=O)(=O)c1ccc(Cl)cc1)c1ccc(Cl)cc1` was 27.5 µM; that for `O=S(=O)(Nc1ccccc1NS(=O)(=O)c1ccc(F)cc1)c1ccc(F)cc1` was 28.3 µM; that for `O=S(=O)(Nc1ccccc1NS(=O)(=O)c1cccc(Cl)c1)c1ccc(F)cc1` was 10.8 µM.
Take `COc1ccc(S(=O)(=O)Nc2ccccc2NS(=O)(=O)c2ccc(F)cc2)cc1`: at Protein lin-28 homolog A, the IC50 amounted to 17.2 µM.
Regarding `Cc1ccc(S(=O)(=O)Nc2ccc(F)cc2NS(=O)(=O)c2ccc(C)c(Cl)c2)cc1Cl`, at Protein lin-28 homolog A, the IC50 was determined as 3.7 µM.
Turning to `O=S(=O)(Nc1cccc(NS(=O)(=O)c2ccccc2)c1)c1ccccc1`, the inhibition entry in test [9] was “inactive”.
`Nc1ccccc1NS(=O)(=O)c1ccccc1`: the inhibition result in test [9] was “inactive”.
In the case of `COc1ccc(S(=O)(=O)Nc2ccccc2NS(=O)(=O)c2ccc(OC)cc2)cc1`, on Protein lin-28 homolog A, the IC50 is 16.7 µM.
For the molecule `O=S(=O)(Nc1ccccc1NS(=O)(=O)c1cccc(Br)c1)c1ccc(F)cc1`, the IC50 on Protein lin-28 homolog A turned out to be 16.2 µM.
Turning to `O=C(Nc1ccccc1NC(=O)c1ccccc1)c1ccccc1`, the inhibition entry in test [9] was “inactive”.
Consider `O=S(=O)(Nc1ccccc1NS(=O)(=O)c1cccc(Cl)c1)c1cccc(Cl)c1`, for which the IC50 on Protein lin-28 homolog A was 5.7 µM.
Still for that read-out and setting: to `CC(=O)Nc1ccc(S(=O)(=O)Nc2ccccc2NS(=O)(=O)c2ccc(NC(C)=O)cc2)cc1` belongs 62.5 µM.
On the same count and under the same terms, the value for `Cc1ccc(NS(=O)(=O)c2ccc(Cl)cc2)c(NS(=O)(=O)c2ccc(Cl)cc2)c1` was 28.4 µM; that for `Cc1ccc(S(=O)(=O)Nc2ccc(C)cc2NS(=O)(=O)c2ccc(C)cc2)cc1` was 14.1 µM.
Take `O=S(=O)(Nc1ccccc1NS(=O)(=O)c1ccc(Cl)cc1)c1ccc(F)cc1`: the IC50 at Protein lin-28 homolog A was found to be 27.3 µM.
As to `Cc1ccc(S(=O)(=O)Nc2ccccc2NS(=O)(=O)c2ccc(C)c(Cl)c2)cc1Cl`, the IC50 at Protein lin-28 homolog A is 2.3 µM.
As to `Cc1ccc(NS(=O)(=O)c2cccc(Cl)c2)c(NS(=O)(=O)c2cccc(Cl)c2)c1`, the IC50 on Protein lin-28 homolog A worked out at 4.3 µM.

The values above are taken from ChEMBL document CHEMBL4145627, “Expansion of cat-ELCCA for the Discovery of Small Molecule Inhibitors of the Pre-let-7-Lin28 RNA-Protein Interaction” (ACS Med Chem Lett, 2018).
